SENP7 block: SENP7 protease inhibition | Q9BQF6 | recombinant SENP7, Z-RLRGG-aminoluciferin luminescence, 40 min | inhibition, % at 5 µM | 1.5% of 330,000 active;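 active means inhibition above about 50% at the single test dose, limit read from the data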
Apaf1 inhib: blocks human Apaf-1 apoptosome activity | AID 489030 | inhibition, % at 20 µM | 0.71% of 330,000 active | reconstituted apoptosome caspase-3 activity, DEVD-Rh110 fluorescence; active means inhibition of at least 40% at 20 µM
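Material: reconstituted apoptosome with Apaf-1, cytochrome c, caspase-9, procaspase-3, dATP; medium: pH 7.5 Hepes buffer with CHAPS, BSA, DTT; also added: cytochrome c and DEVD-Rh110 substrate; timing: 30 min plus 50 min, RT; signal: Rh110 fluorescence intensity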
SENP8 block-1: blocks the human protease SENP8; purified SENP8, Z-RLRGG-aminoluciferin cleavage, luminescence; inhibition, % at 10 µM; 1.2% of 330,000 active; in the data active means inhibition above about 50%
Target sequence (Q96LD8 whole entry, looked up): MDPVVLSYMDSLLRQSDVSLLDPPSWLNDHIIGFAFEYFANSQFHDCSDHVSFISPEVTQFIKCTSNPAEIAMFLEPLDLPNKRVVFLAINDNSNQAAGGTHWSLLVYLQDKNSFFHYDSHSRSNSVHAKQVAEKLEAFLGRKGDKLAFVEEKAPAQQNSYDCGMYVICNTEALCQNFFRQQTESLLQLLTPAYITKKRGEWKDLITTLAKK
SENP6 block: inhibitors of human SENP6 protease; Recombinant SENP6 catalytic domain, aminoluciferin luminescence; inhibition, % at 10 µM; 1.8% of 330,000 active; AID 2599;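 active means inhibition above about 50% at the single tested dose, limit read from the data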
UBC13 inh: blocks human UBC13 polyubiquitin chain formation. 0.47% of 330,000 active. P61088. inhibition, % at 20 µM. TR-FRET; in the data active means inhibition above about 45%, passing the limit was not always enough
Target sequence (P61088 whole entry, looked up): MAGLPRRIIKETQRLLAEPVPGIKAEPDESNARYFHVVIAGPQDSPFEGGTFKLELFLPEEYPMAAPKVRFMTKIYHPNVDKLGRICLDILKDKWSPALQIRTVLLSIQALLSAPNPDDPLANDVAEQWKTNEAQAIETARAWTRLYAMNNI
SENP8 block-2: inhibitors of human SENP8 protease | inhibition, % at 20 µM | 0.64% of 360,000 active | recombinant SENP8, Nedd8 substrate fluorescence | AID 602440; in the data active means inhibition mostly above about 40%, no sharp cut-off; inactive means mostly below about 27%
Apaf-1 inh conf2: confirmation of Apaf-1 inhibitors; reconstituted apoptosome, caspase-3 DEVD-Rh110 fluorescence; 25% of 1,800 active; inhibition, % at 20 µM; shares compounds with Apaf1 inhib;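 active means mean inhibition of at least 40% at 20 µM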
Rh110 quench: interferes with Rh110 fluorescence, flagging false Apaf-1 inhibitors; shares compounds with Apaf1 inhib; Rh110 fluorescence interference, quenched caspase reaction; activation (fluorescence interference), % at 20 µM; 1,800 tested, under 10 active;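 active means signal rise of 40% or more at 20 µM, treated as a fluorescence artifact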
Apaf1 inh interf: shows fluorescence interference in the Apaf-1 inhibitor assay format | shares compounds with Apaf1 inhib | fluorescence interference counterscreen, Apaf-1 assay format | IC50, µM | 460 tested, under 10 active | AID 588538; call rule not given here
Hits are given with their value; i = inactive; nt = no result shown; ! = not confirmed by another sample. Only some compounds are listed: those with a hit (about 3.1% of all), similar ones and a draw of the others.

SMILES	SENP7 block	Apaf1 inhib	SENP8 block-1	SENP6 block	UBC13 inh	SENP8 block-2	Apaf-1 inh conf2	Rh110 quench	others
COC(=O)c1c(N)n(-c2ccc(NC(C)=O)cc2)c2nc3ccccc3nc12	i	49	i	i	i	i	i	i
Cc1[nH]n(-c2ccccc2)c(=O)c1N=Nc1nccs1	i	73	i	i	i	56	i	i
CCc1nc2c(OCc3ccc(Cl)cc3)cccn2c1N(C)C(=O)c1ccc2c(c1)OCO2	nt	nt	nt	nt	nt	i	nt	nt
COc1ccc(CCn2c(N)c(C(=O)NCc3ccco3)c3nc4ccccc4nc32)cc1	i	i	i	i	i	i	nt	nt
NC(N)=NCCCC(NC(=O)c1ccccc1)C(=O)Nc1ccc([N+](=O)[O-])cc1 (stereo not drawn)	i	i	i	i	i	i	nt	nt
COc1ccc(-n2c(C)cc(/C=N/Nc3nnc(C)n3N)c2C)cc1	i	52.6	i	i	i	i	i	i
CSc1ccc(CN(C)C(=O)CSCC(=O)Nc2cc(C)on2)cc1	i	48	i	i	i	i	i	i
Cc1cc2nn(-c3cccc4ccccc34)nc2cc1N	i	i	i	i	i	i	nt	nt
Cc1cccc(C=Nc2ccc3c(c2)oc2ccccc23)c1O	i	i	i	i	i	i	nt	nt
O=C(NC1CC2CCCC(C1)N2S(=O)(=O)c1ccccc1)c1ccco1 (stereo not drawn)	i	42	i	i	i	i	i	i
O=C(CCCCl)Nc1nc(-c2ccc3c(c2)OCCO3)cs1	i	i	i	i	i	i	nt	nt
CC(C)(C)NC(=O)C[C@H]1C[C@H](C(=O)N2CCOCC2)[C@@]2(CCC3CCCC3)c3[nH]c4ccc(Cl)cc4c3CCN2C1=O	i	44	nt	nt	nt	i	i	i
CCOc1ccc(Cl)cc1-c1cc(C(=O)Nc2ccc(F)cc2)[nH]n1	nt	nt	nt	nt	nt	i	nt	nt
Nc1ccn([C@@H]2O[C@H](C(=O)N(CCC3=CCCCC3)CC3CC3)[C@@H](O)[C@H]2O)c(=O)n1	nt	nt	nt	nt	nt	i	nt	nt
CC1(C(=O)O)CCCN1C(=O)c1ccccc1OC(F)(F)F (stereo not drawn)	nt	nt	nt	nt	nt	i	nt	nt
CC1=C(C(=O)N2CCOCC2)CC(CC(=O)NCc2cccc3ccccc23)C(=O)N1Cc1ccccc1 (stereo not drawn)	nt	nt	nt	nt	nt	i	nt	nt
CN(C)CCCNC(=O)C[C@H]1C[C@H](C(=O)N2CCOCC2)[C@@]2(CCC3CCCC3)c3[nH]c4cc(-c5ccco5)ccc4c3CCN2C1=O	i	67	nt	nt	nt	i	i	i
COc1ccc(C(=O)N(c2c(C)cccc2C)C(COC(C)=O)COC(C)=O)cc1	nt	nt	nt	nt	nt	i	nt	nt
O=S(=O)(c1ccc(Br)cc1)N1CCN(c2ccc3nnc(-c4ccccc4)n3n2)CC1	i	40.8	i	i	i	i	55.2	i	Apaf1 inh interf=i
CCOC(=O)C1CCN(Cc2ccccn2)CC1	i	i	i	i	i	nt	nt	nt
CCCS(=O)(=O)NC(=O)C1(C)CCCN(C(=O)c2c(C)noc2C)C1 (stereo not drawn)	nt	nt	nt	nt	nt	i	nt	nt
O=c1cc(N/N=C/c2ccccc2)[nH]c(=O)[nH]1	i	68.2	i	i	i	i	43.1	i	Apaf1 inh interf=i
O=C(NCCO)/C(=C\c1cccc([N+](=O)[O-])c1)NC(=O)c1cccs1	nt	nt	nt	nt	nt	i	nt	nt
CS(=O)(=O)c1ccc2nc(NC(=O)c3ccc(Cl)cc3)sc2c1	i	i	i	i	i	i	nt	nt
CCNC1=C(Cl)C(=O)c2ccccc2C1=O	i	51.3	i	i	i	93.5	i	i
SMILES	SENP7 block	Apaf1 inhib	SENP8 block-1	SENP6 block	UBC13 inh	SENP8 block-2	Apaf-1 inh conf2	Rh110 quench	others
Cc1onc(-c2ccccc2Cl)c1C(=O)NCc1ccc2c(c1)cc(C)n2C	i	53.1	i	i	i	i	i	i
CC1CC1C(=O)Nc1nc2ccc(Cl)cc2s1 (stereo not drawn)	i	i	i	i	i	i	nt	nt
CCC(CO)Oc1cc(NCc2cccc(Cl)c2)c2ncn(C(C)C)c2c1 (stereo not drawn)	i	73	i	i	i	i	i	i
Fc1cccc(Cc2c(-c3ccco3)nc3ccc(Br)cn23)c1	nt	nt	nt	nt	nt	i	nt	nt
CN(C)CCCNc1nc2cc(-c3ccc4c(ccn4C)c3)sc2c(=O)n1C	nt	nt	nt	nt	nt	i	nt	nt
CCCC(=O)N1CCCC1(C)C(=O)Nc1ccc(OC(F)F)cc1 (stereo not drawn)	nt	nt	nt	nt	nt	i	nt	nt
C=CCOc1c(Cl)cc(CNc2ccc(N(C)C)cc2)cc1OC	i	63.8	i	i	i	i	i	i
COCCn1c(N)c(C(=O)NCC2CCCO2)c2nc3ccccc3nc21 (stereo not drawn)	62.6	75.1	86.4	84.5	i	i	i	i
N#Cc1c(N)n(CCOC(=O)c2cccc(Br)c2)c2nc3ccccc3nc12	i	45.9	i	i	i	i	i	i
COc1ccc(N2CCN(Cc3nc4scc(-c5ccccc5)c4c(=O)[nH]3)CC2)cc1	i	44	i	i	i	i	i	i
CCN1CCN(c2ccc(S(=O)(=O)N3CCCCC3)cc2NC(=O)/C=C/c2ccc(OC(F)F)cc2)CC1	i	51.9	i	i	i	i	i	i
Cc1cc(O)c2c(c1O)C(=O)[C@]13C(=C2O)C(=O)[C@@H]2[C@@H](O)[C@H]1[C@@H]1[C@H](O)[C@H]3C(=O)C3=C(O)c4c(O)cc(C)c(O)c4C(=O)[C@]312	i	68.5	i	i	i	19.8	58.6	i	Apaf1 inh interf=i
CCOc1cc(CNc2ccc(N3CCCC3)cc2)cc(Cl)c1OC	i	55	i	i	i	i	51	i	Apaf1 inh interf=i
Cc1ccc(-c2nn3c(C)nnc3c3ccccc23)cc1S(=O)(=O)NC(C)c1ccccc1 (stereo not drawn)	i	57	i	i	i	i	61	i	Apaf1 inh interf=i
CCC(=O)N(CCc1ccccc1C)Cc1cc2cc3c(cc2[nH]c1=O)OCO3	i	41	i	i	i	i	i	i
O=C(c1ccc(-c2ccccc2Cl)o1)N1CCCC(C(F)(F)F)C1 (stereo not drawn)	i	41	i	i	i	i	i	i
CCN(CC)CCNC(=O)c1ccc(NC(=O)Cc2ccc(OC)c(S(=O)(=O)N3CCOCC3)c2)cc1	nt	nt	nt	nt	nt	i	nt	nt
CCOC(=O)C1(C)CCCN(C(=O)c2ccc(OC)cc2OC)C1 (stereo not drawn)	nt	nt	nt	nt	nt	i	nt	nt
O=C(Cc1cc(=O)[nH][nH]1)N/N=C/c1cccc(Cl)c1Cl	i	48!	i	i	i	i	i	i
Cc1ccoc1C(=O)Nc1ccc(CC(=O)O)cc1	i	i	i	i	i	i	nt	nt
COc1cc(CNC(=O)Nc2nnc([C@H]3C[C@H](O)[C@@H](CO)O3)s2)cc(OC)c1OC	nt	nt	nt	nt	nt	i	nt	nt
CC1=C(C(=O)N2CCCCCC2)CC(CC(=O)NCCCN(C)C)C(=O)N1Cc1ccc(F)cc1 (stereo not drawn)	nt	nt	nt	nt	nt	i	nt	nt
